According to ChEMBL document CHEMBL1136355, “Benzyl vinylogous amide substituted aryldihydropyridazinones and aryldimethylpyrazolones as potent and selective PDE3B inhibitors” (Bioorg Med Chem Lett, 2003):

What was measured:
[1] = molecular target: cGMP-inhibited 3',5'-cyclic phosphodiesterase 3A (Homo sapiens, UniProt Q14432); assay: Inhibitory concentration required to inhibit human phosphodiesterase 3A expressed in Escherichia coli
Outline: (§1)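 PDE3A and PDE3B made in E. coli BL21(DE3) pLysS after IPTG induction. Soluble extract ammonium sulfate-precipitated (50% saturation), dialysed, partially purified on DEAE Sepharose with a 70–250 mM NaCl gradient. IC50 is the mean of two or more experiments.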

[2] = molecular target: cGMP-inhibited 3',5'-cyclic phosphodiesterase 3B (Homo sapiens, UniProt Q13370); assay: Inhibitory concentration required to inhibit human phosphodiesterase 3B expressed in Escherichia coli; outline: as §1
Chain of cGMP-inhibited 3',5'-cyclic phosphodiesterase 3B (Q13370 whole entry): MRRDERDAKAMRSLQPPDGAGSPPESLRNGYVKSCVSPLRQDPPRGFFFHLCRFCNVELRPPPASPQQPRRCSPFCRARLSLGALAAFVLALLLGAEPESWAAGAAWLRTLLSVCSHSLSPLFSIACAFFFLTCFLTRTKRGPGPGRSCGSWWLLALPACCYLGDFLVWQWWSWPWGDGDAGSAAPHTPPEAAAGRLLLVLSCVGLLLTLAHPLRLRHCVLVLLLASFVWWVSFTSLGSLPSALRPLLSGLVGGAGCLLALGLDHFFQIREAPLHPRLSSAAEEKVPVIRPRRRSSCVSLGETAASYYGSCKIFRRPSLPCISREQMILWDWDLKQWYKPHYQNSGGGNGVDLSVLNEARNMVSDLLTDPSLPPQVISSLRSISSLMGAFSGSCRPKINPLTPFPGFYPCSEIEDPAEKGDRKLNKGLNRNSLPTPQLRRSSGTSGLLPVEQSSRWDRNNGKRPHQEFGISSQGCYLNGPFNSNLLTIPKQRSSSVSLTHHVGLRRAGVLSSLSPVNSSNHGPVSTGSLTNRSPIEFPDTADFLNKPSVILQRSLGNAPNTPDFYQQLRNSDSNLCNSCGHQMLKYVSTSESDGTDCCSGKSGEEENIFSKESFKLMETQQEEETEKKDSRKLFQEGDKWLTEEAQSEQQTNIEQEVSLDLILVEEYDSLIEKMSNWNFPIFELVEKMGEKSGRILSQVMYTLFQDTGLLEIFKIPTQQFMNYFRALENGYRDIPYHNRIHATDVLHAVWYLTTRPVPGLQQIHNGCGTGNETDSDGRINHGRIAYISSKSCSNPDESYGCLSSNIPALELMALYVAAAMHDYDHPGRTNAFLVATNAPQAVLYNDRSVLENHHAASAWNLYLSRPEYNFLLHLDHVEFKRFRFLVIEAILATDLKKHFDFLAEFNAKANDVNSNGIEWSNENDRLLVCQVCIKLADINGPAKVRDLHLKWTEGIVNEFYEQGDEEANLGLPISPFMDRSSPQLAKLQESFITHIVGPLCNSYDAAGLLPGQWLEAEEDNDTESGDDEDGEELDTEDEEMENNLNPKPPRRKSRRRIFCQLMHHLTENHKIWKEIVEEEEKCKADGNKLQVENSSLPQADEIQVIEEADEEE

[3] = molecular target: Phosphodiesterase 3 (Homo sapiens) (UniProt Q14432+Q13370); assay: Relative inhibition of Phosphodiesterase 3A and Phosphodiesterase 3B; assay type: protein assay
Outline: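 PDE3A and PDE3B expressed in E. coli BL21 (DE3) pLysS after IPTG induction, ammonium sulfate precipitated, partially purified on DEAE Sepharose. Activity measured by [3H]cAMP SPA assay in 50 mM Tris pH 7.5, 8.3 mM MgCl2, 1.7 mM EGTA, 10 nM [3H]cAMP, room temperature, 2–15 min. IC50s on each isoform are means of two or more experiments.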

[4] = Oral bioavailability was determined in rat after oral administration at a concentration 1 mg/kg; assay type: ADME, organism-based; conditions: in vivo
Outline: (§2)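 Rats dosed orally at 1.0 mg/kg. Blood levels were measured, and AUC was normalized and compared with iv exposure to give oral bioavailability.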

[5] = Half life in rat after intravenous administration at a concentration 0.5 mg/kg; assay type: ADME, organism-based; design: dose 0.5 mg/kg, route intravenous; conditions: in vivo
Outline: (§3)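 Rat pharmacokinetics after a 0.5 mg/kg intravenous dose; half-life and clearance derived from blood levels.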

[6] = Plasma clearance in rat after intravenous administration at a concentration 0.5 mg/kg; assay type: ADME, organism-based; design: dose 0.5 mg/kg, route intravenous; outline: as §3
[7] = system: Rattus norvegicus; assay: Area under curve was determined in rat after oral administration at a concentration 1 mg/kg; assay type: ADME, organism-based; design: dose 1 mg/kg, route oral; conditions: in vivo; outline: as §2
[8] = system: Rattus norvegicus; assay: In vivo plasma glycerol increase in anesthetized rat at 1 mg/kg iv dose for 60 min; assay type: functional; conditions: 1 h
Outline: (§4)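 Anesthetized rats given compound by intravenous infusion (1.0 mg/kg). Plasma glycerol increase over vehicle followed over a 90 min period, with a reading at 60 min taken as an index of lipolysis.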

[9] = system: Rattus norvegicus; assay: In vivo plasma glycerol increase in anesthetized rat at 1 mg/kg iv dose for 90 min; assay type: functional; conditions: 1 h, in the assay text read “60 min” for “90 min”; outline: as §4
[10] = system: Rattus norvegicus; assay: Maximal blood pressure decrease in rats at 0.02 mg/kg dose for 60 min; assay type: functional
Outline: (§5)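 Anesthetized rats given increasing intravenous doses (0.01–0.1 mg/kg). Mean arterial pressure recorded from 5 min to 60 min post-dose; decrease expressed as percentage.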

[11] = system: Rattus norvegicus; assay: Maximal blood pressure decrease in rats at 0.1 mg/kg dose for 60 min; assay type: functional; outline: as §5
[12] = system: Rattus norvegicus; assay: Increased metabolic rate in male rats for 8-h period after 10 mg/kg dose; assay type: functional
Outline: (§6)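 Male rats dosed orally at 1, 3 and 10 mg/kg. Metabolic rate monitored over 8 h post-dose and expressed as percentage increase in thermogenesis over the pre-dose rate.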

[13] = system: Rattus norvegicus; assay: Increased metabolic rate in male rats for 8-h period after 3 mg/kg dose; assay type: functional; outline: as §6

Chain of cGMP-inhibited 3',5'-cyclic phosphodiesterase 3A (Q14432 whole entry): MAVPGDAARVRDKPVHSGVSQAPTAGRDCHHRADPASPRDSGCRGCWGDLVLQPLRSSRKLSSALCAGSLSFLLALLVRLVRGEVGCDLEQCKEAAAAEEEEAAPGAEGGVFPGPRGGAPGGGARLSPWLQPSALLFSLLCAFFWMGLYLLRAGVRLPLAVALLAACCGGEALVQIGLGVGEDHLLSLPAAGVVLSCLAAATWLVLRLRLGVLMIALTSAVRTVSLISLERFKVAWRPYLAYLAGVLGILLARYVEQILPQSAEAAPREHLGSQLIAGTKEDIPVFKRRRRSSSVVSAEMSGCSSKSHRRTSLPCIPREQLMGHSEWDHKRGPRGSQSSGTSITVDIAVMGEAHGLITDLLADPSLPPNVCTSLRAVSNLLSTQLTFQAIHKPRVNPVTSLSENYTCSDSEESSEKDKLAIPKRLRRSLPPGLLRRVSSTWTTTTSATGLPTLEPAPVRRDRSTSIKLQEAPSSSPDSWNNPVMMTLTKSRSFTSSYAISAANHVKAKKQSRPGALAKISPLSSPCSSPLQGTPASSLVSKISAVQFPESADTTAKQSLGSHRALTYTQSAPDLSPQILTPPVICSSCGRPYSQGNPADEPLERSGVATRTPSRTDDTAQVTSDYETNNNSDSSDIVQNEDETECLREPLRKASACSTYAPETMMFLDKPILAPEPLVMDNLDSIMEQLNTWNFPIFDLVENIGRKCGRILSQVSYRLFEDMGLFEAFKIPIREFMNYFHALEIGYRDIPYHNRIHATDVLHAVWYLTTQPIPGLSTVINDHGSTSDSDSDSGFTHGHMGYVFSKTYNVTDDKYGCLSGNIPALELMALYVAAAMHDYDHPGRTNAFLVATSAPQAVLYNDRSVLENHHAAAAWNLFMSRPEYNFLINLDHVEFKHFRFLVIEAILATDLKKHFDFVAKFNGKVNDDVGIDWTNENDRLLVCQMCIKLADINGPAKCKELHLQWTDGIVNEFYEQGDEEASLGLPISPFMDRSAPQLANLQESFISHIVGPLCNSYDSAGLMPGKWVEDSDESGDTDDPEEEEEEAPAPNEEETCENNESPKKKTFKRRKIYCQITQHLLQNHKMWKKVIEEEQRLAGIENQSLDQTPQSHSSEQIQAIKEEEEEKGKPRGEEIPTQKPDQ

| IC50 [1] [nM] | IC50 [2] [nM] | Compound | other results |
| --- | --- | --- | --- |
| 2.2 | 0.13 | CC1(C)C(=O)NN=C1c1ccc(NC2=C(Cc3c(Cl)cccc3Cl)C(=O)CCC2)cc1F |  |
| 101 | 21 | CCc1cc(NC2=C(Cc3ccccc3)C(=O)CCC2)ccc1C1=NNC(=O)CC1C (stereo not drawn) |  |
| 550 | 30 | CC1(C)C(=O)NN=C1c1ccc(NC2=C(Cc3cccc([N+](=O)[O-])c3)C(=O)CCC2)cc1Cl |  |
| 20 | 2.5 | CC1(C)C(=O)NN=C1c1ccc(NC2=C(Cc3ccccc3)C(=O)CCC2)cc1F |  |
| 7.2 | 0.53 | CC1(C)C(=O)NN=C1c1ccc(NC2=C(Cc3ccccc3Cl)C(=O)CCC2)cc1F |  |
| 1.6 | 0.24 | CC1CC(=O)NN=C1c1ccc(NC2=C(Cc3ccccc3)C(=O)CCC2)cc1F (stereo not drawn) |  |
| 130 | 10 | Cc1cc(NC2=C(Cc3cccc(C#N)c3)C(=O)CCC2)ccc1C1=NNC(=O)C1(C)C |  |
| 38 | 4.8 | Cc1cc(NC2=C(Cc3ccccc3)C(=O)CCC2)ccc1C1=NNC(=O)C1(C)C |  |
| 46 | 4.8 | CC1CC(=O)NN=C1c1ccc(NC2=C(Cc3ccccc3)C(=O)CCC2)cc1Cl (stereo not drawn) |  |
| 53 | 10 | CC1(C)C(=O)NN=C1c1ccc(NC2=C(Cc3ccccc3)C(=O)CCC2)cc1 |  |
| 43 | 5.6 | CC1(C)C(=O)NN=C1c1ccc(NC2=C(Cc3cccc(F)c3)C(=O)CCC2)cc1F |  |
| 22 | 2.6 | Cc1cc(NC2=C(Cc3ccccc3)C(=O)CCC2)ccc1C1=NNC(=O)CC1C (stereo not drawn) |  |
| 1.6 | 0.62 | CC1CC(=O)NN=C1c1cc(F)c(NC2=C(Cc3ccccc3)C(=O)CCC2)cc1F (stereo not drawn) |  |
| 1.3 | 0.19 | C[C@@H]1CC(=O)NN=C1c1ccc(NC2=C(Cc3ccccc3)C(=O)CCC2)cc1 | bioavailability [4]: 61%; half-life [5]: 1 h; clearance [6]: 0.408 L/h/kg; AUC [7]: 3.6 µM·h; ED50 [8]: 0.6 mg/kg; ED50 [9]: 0.6 mg/kg; Max decrease [10]: 20%; Max decrease [11]: 40%; Metabolic rate [12]: 21%; Metabolic rate [13]: 14% |
| 69 | 3.2 | CC1(C)C(=O)NN=C1c1ccc(NC2=C(Cc3cccc(C#N)c3)C(=O)CCC2)cc1F |  |
| 63 | 3.1 | CC1(C)C(=O)NN=C1c1ccc(NC2=C(Cc3ccc(F)cc3)C(=O)CCC2)cc1F |  |
| 16 | 1.1 | CC1(C)C(=O)NN=C1c1ccc(NC2=C(Cc3ccccc3F)C(=O)CCC2)cc1F |  |
| 150 | 4.5 | CC1(C)C(=O)NN=C1c1ccc(NC2=C(Cc3cccc([N+](=O)[O-])c3)C(=O)CCC2)cc1F | Selectivity [3]: 33 |
| 77 | 6.3 | CC1(C)C(=O)NN=C1c1ccc(NC2=C(Cc3ccccc3Cl)C(=O)CCC2)cc1Cl |  |

More lines, now with the values behind:

| Compound | IC50 [1] [nM] | IC50 [2] [nM] | other results |
| --- | --- | --- | --- |
| CC1CC(=O)NN=C1c1ccc(/N=C2\CCCC(O)=C2Cc2ccccc2)c(F)c1 (stereo not drawn) | 1.2 | 0.26 |  |
| CC1CC(=O)NN=C1c1ccc(NC2=C(Cc3cccc([N+](=O)[O-])c3)C(=O)CCC2)cc1 (stereo not drawn) | 3.1 | 0.94 |  |
| CC1=C(Nc2ccc(C3=NNC(=O)C[C@H]3C)cc2)CCCC1=O | 44 | 8.8 |  |
| Cc1cc(C2=NNC(=O)CC2C)ccc1/N=C1\CCCC(O)=C1Cc1ccccc1 (stereo not drawn) | 3.7 | 0.61 |  |
| CC1CC(=O)NN=C1c1ccc(NC2=C(Cc3ccc([N+](=O)[O-])cc3)C(=O)CCC2)cc1 (stereo not drawn) | 24 | 5.5 |  |
| CC1(C)C(=O)NN=C1c1ccc(/N=C2\CCCC(O)=C2Cc2cccc(C#N)c2)c(F)c1F | 7.6 | 0.33 | Selectivity [3]: 23 |
| COc1ccccc1CC1=C(Nc2ccc(C3=NNC(=O)CC3C)cc2)CCCC1=O (stereo not drawn) | 0.39 | 0.13 |  |
| CC(=O)Nc1ccc(C2=NNC(=O)C[C@H]2C)cc1 | 96 | 37 |  |
| CC1CC(=O)NN=C1c1ccc(NC2=C(Cc3cccc(F)c3)C(=O)CCC2)cc1 (stereo not drawn) | 2.8 | 0.7 |  |
| CCOC(=O)Nc1ccc(C2=NNC(=O)C[C@H]2C)cc1 | 24 | 8.5 |  |
| CC1CC(=O)NN=C1c1ccc(NC2=C(Cc3cccc(I)c3)C(=O)CCC2)cc1 (stereo not drawn) | 0.33 | 0.11 |  |
| CC1CC(=O)NN=C1c1ccc(NC2=C(Cc3cccc(Br)c3)C(=O)CCC2)cc1 (stereo not drawn) | 0.94 | 0.3 |  |
| CC1CC(=O)NN=C1c1ccc(NC(=O)OCc2ccccc2)cc1 (stereo not drawn) | 2.9 | 1 |  |
| CC1CC(=O)NN=C1c1ccc(NC2=C(Cc3ccccc3C(F)(F)F)C(=O)CCC2)cc1 (stereo not drawn) | 0.83 | 0.35 |  |
| C[C@@H]1CC(=O)NN=C1c1ccc(NC(=O)c2ccccc2C(F)(F)F)cc1 | 15 | 5 |  |
| COc1ccc(CC2=C(Nc3ccc(C4=NNC(=O)CC4C)cc3)CCCC2=O)cc1 (stereo not drawn) | 2.3 | 0.7 |  |
| CN(C(=O)CCCOc1ccc2[nH]c(=O)ccc2c1)C1CCCCC1 [CILOSTAMIDE] |  | 18 |  |
